Screening data as filed in PubChem BioAssay.
bCat nuc transl: alters nuclear translocation of beta-catenin in HeLa cells. AID 1665. nuclear translocation activity, % at 5 µM. 190,000 tested, 0.3% active. immunofluorescence imaging;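 active means nuclear translocation activity above 50% at 5 µM, with a well cell count of 50 or more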;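 further: per-cell ratio of nuclear to cytoplasmic median beta-catenin stain intensity; plate controls were DMSO negative control for no effect and GSK-3 inhibitor IX positive control for full effect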
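Test system: HeLa cells, endogenous beta-catenin; Compound: single 5 µM dose plus 0.02–20 µM confirmation series; Times: compound exposure 24 h at 37°C; Signal: fluorescence imaging of beta-catenin antibody stain plus DAPI; Read-out: % activation, nuclear-to-cytoplasmic median beta-catenin signal ratio per cell.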
IEC-6 tox-1: counter-screen for KLF5 inhibitors: cytotoxicity in IEC-6 cells; IEC-6 cytotoxicity, luminescence viability; inhibition, % at 5 µM; 290,000 tested, 0.78% active; AID 1825; in the data active means inhibition above about 22%;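 further: 0% = plate median of test compound wells and 100% = cytotoxic reference compound wells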
Ba/F3 V617F tox: reduce viability of Ba/F3 cells dependent on JAK2V617F; 220,000 tested, 1.1% active; AID 1446; inhibition, % at 5.6 µM; Ba/F3 EpoR-JAK2V617F viability, ATP luminescence;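 active means inhibition above the campaign mean plus 3 SD over all tested compounds, cut at about 24% in these data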;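 further: cytokine-independent growth of Ba/F3 cells driven by EpoR plus mutant JAK2; 0% = DMSO-treated cells and 100% = JAK inhibitor I control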
BaF3 tox: parental Ba/F3 viability inhibition as JAK2V617F counter-screen; CellTiter-Glo ATP luminescence; inhibition, % at 5.6 µM; 220,000 tested, 1.1% active;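 active means inhibition above a per-campaign cutoff, the mean inhibition of all tested compounds plus 3 SD, cut at about 27% in these data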;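 further: 0% = DMSO wells and 100% = JAK Inhibitor I control wells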
KLF5 inhibitor: kruppel-like factor 5 inhibition | DLD-1 KLF5 promoter-luciferase reporter, luminescence | AID 1700 | inhibition, % at 5 µM | 290,000 tested, 0.23% active;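 active means inhibition above a per-plate limit of that plate's mean compound inhibition plus 3 SD, cut at about 60% in these data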;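 further: 0% = DMSO wells and 100% = LY294002 at 200 µM; higher means less KLF5 promoter-driven luciferase light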
MT stabilize HCS: microtubule stabilization, imaging screen. AID 2205. HeLa tubulin immunostaining HCS, 24 h; share of cells brighter than vehicle mean+2SD. 200,000 tested, 0.83% active. % tubulin-high responders, % at 10 µM;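 active means plate Z-score above 3 for both tubulin-high and condensed-nucleus cell shares, with cell loss under 80%, at 10 µM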;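 further: anti alpha tubulin signal scored within the nucleus-defined area of each cell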
KLF5 confirm: confirmation of KLF5 inhibitors | 610 tested, 79% active | DLD-1 KLF5 promoter firefly luciferase reporter, luminescence | AID 1834 | shares compounds with KLF5 inhibitor | inhibition, % at 4 µM;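 active means inhibition above a set limit taken from the earlier primary screen, cut at about 63% in these data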;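 further: 0% = DMSO wells and 100% = LY294002 at 200 µM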
IEC-6 tox-2: kills rat IEC-6 cells in KLF5 counter-screen. shares compounds with KLF5 inhibitor. 610 tested, 56% active. AID 1905. IEC-6 rat intestinal cells, viability luminescence. inhibition, % at 4 µM; in the data active means inhibition above about 23%;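 further: cells exposed to compounds for 48 hours before viability read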
Numbers without * were called inactive; . = not tested or not shown. Shown are actives, neighbours in structure and some others; about 2.1% of the full set was active somewhere.

SMILES | bCat nuc transl | IEC-6 tox-1 | Ba/F3 V617F tox | BaF3 tox | KLF5 inhibitor | MT stabilize HCS | KLF5 confirm | IEC-6 tox-2
Cc1c(C(=O)O)oc2ccc3c(c12)C(O)CC(C)(C)O3 (centres undefined) | . | -3 | . | . | 4 | . | . | .
CCOC(=O)N1CCC(NC(=O)C2CCN(S(=O)(=O)c3ccc4c(c3)oc(=O)n4C)CC2)CC1 | -1 | -1 | 0 | 5 | -44 | 2 | . | .
Cc1ccccc1C(=O)c1c[nH]c(C(=O)N2CCN(c3ccccc3F)CC2)c1 | -2 | 2 | 1 | 3 | 11 | 8 | . | .
COC(=O)c1ccccc1NC(=O)CNc1cc(Cl)ccc1N1CCOCC1 | -1 | 10 | 3 | 10 | -8 | 5 | . | .
Oc1[nH]c2ccccc2c1N=NC(=S)N1CCOCC1 | 2 | 48* | 54* | 59* | 68* | . | 89* | 48*
COc1ccc(N(CC(=O)NCCc2ccccc2)C(=O)CCC(=O)Nc2nccs2)c(OC)c1 | . | -6 | . | . | 11 | . | . | .
O=C(O)c1ccc(N/N=C/c2c(F)cccc2Cl)cc1 | . | -1 | . | . | 66* | . | 55 | 0
CCOC(=O)c1c(C)[nH]c(C(=O)OCC(=O)Nc2cc(C)ccc2OC)c1C | -1 | 1 | -5 | 0 | -4 | 4 | . | .
Cc1cccc(NC(=S)N(CCN(C)C)Cc2cc3cccc(C)c3[nH]c2=O)c1 | 2 | -1 | -4 | 2 | -25 | 1 | . | .
O=C(C1=C[C@H](c2ccccc2)C[C@H](OCc2ccc(CO)cc2)O1)N1CCN(Cc2ccccc2)CC1 | -1 | -1 | -1 | 3 | 1 | 4 | . | .
Cc1ccc(C(=O)Nc2cnc3ccccc3c2)cc1 | 2 | 6 | 1 | 3 | 97* | 3 | 105* | 5
Cc1cc(-c2ccccc2)n(-c2cc(N/N=C/c3ccccc3O)ncn2)n1 | 128* | 3 | 69* | 76* | 70* | 11 | 88* | -6
COC(=O)C1=C(CN2CCCc3ccccc32)NC(=O)NC1c1ccc(F)cc1 (centres undefined) | -3 | -4 | -1 | 4 | 85* | 4 | 72* | 7
Cn1c2ccccc2c2cc(C(=O)N3CCOCC3)sc21 | -1 | 15 | 4 | 6 | 66* | 3 | 44 | 17
c1ccc(-c2noc(-c3ccc4ccccc4c3)n2)nc1 | . | 7 | 2 | 6 | 82* | 3 | 106* | 8
O=C(CCC(=O)c1ccc(F)cc1)Nc1cccc(S(=O)(=O)Nc2cccc(Cl)c2)c1 | -2 | 1 | 1 | -1 | -6 | 1 | . | .
Cc1cc(Br)cc(/C=N/NC(=O)c2ccc3c(c2)OCO3)c1O | . | 16 | . | . | 70* | . | 61 | 15
COc1ccc(CCN2C(=NC(=O)C(C)C)SC3CS(=O)(=O)CC32)cc1 (centres undefined) | 1 | -4 | -1 | -3 | -7 | . | . | .
c1ccc(-c2ccc(-c3nc(-c4ccccn4)no3)cc2)cc1 | 3 | 8 | 12 | 12 | 84* | 2 | 104* | 14
Cc1ccc(OCC(=O)NCCCNC(=O)c2cccnc2)cc1 | . | 5 | . | . | -50 | . | . | .
CN(C)S(=O)(=O)c1cccc(NC(=O)c2cc(=O)[nH]c(=O)[nH]2)c1 | . | 1 | . | . | -20 | . | . | .
CCCc1nc2c(=O)n(C)c(=O)nc-2n(C)n1 | 3 | 19 | 73* | 85* | 72* | 20* | 112* | 49*
CCOC(=O)CNC(=O)Cn1cnc2c(nnn2-c2ccc(C)cc2)c1=O | 6 | -2 | -7 | -2 | -10 | 2 | . | .
CC(C)(C)c1ccc(C(=O)O/N=C(\N)c2ccccc2)cc1 | . | -1 | . | . | 71* | . | 66* | 7
CCOc1ccc(NS(=O)(=O)c2cc(C(=O)N3CCN(C(C)=O)CC3)ccc2Cl)cc1 | . | -2 | . | . | -69 | . | . | .
SMILES | bCat nuc transl | IEC-6 tox-1 | Ba/F3 V617F tox | BaF3 tox | KLF5 inhibitor | MT stabilize HCS | KLF5 confirm | IEC-6 tox-2
CC(C)Oc1ccc(C(=O)Nc2nc3ccccc3[nH]2)cc1 | . | 14 | . | . | 87* | . | 78* | 6
Cc1cc(C(=O)Nc2ccc(Cl)cc2)c(C)n1-c1ccccc1 | 1 | 4 | -3 | -1 | 74* | . | 87* | -12
O=C(O)c1ccc(N/N=C/c2ccc3nccnc3c2)cc1 | -1 | 3 | 5 | 2 | 98* | . | 103* | 2
O=C(c1cc(-c2ccccc2Cl)on1)N1CCCC1 | . | 3 | . | . | 74* | . | 65* | -8
CC(C)CC(=O)N1CCN(Cc2ccc(Cl)cc2)CC1 | . | 5 | . | . | -27 | . | . | .
C/C(=N\NC(=O)c1ccccn1)c1ccc(Cl)cc1 | -1 | 3 | -3 | 2 | -126 | . | . | .
O=C1CSC(c2cccnc2)N1C1CCCCC1 (centres undefined) | 0 | 6 | 2 | 4 | -5 | 4 | . | .
FC(F)Oc1ccc(NC(=S)NCC2COc3ccccc3O2)cc1 (centres undefined) | 4 | 3 | -1 | 7 | -34 | 2 | . | .
Cc1ccc(S(=O)(=O)/N=C2\C=C(Nc3cccc(C(=O)O)c3)C(=O)c3ccccc32)c(C)c1 | . | 8 | . | . | -8 | . | . | .
O=c1[nH]c(SCc2ccc(Cl)cc2)nc2c1CCC2 | -1 | -2 | -1 | 2 | -40 | 6 | . | .
CC(=O)c1ccc(Nc2cc(C)nc3c(C)cc(C)cc23)cc1 | 124* | 73* | 81* | 81* | 67* | 20* | 79* | 49*
COc1ccc(C(=O)NNC(=O)c2ccccn2)cc1 | 3 | 24* | 12 | 11 | 77* | 5 | -127 | 1
COc1ccc(NC(=O)CN(c2ccc([N+](=O)[O-])cc2)S(=O)(=O)c2ccccc2)c(OC)c1 | 4 | -6 | 0 | 6 | -37 | 2 | . | .
COc1cc([C@@H]2c3cc4c(cc3[C@H](O)[C@H]3COC(=O)[C@H]23)OCO4)cc(OC)c1OC | . | . | 97* | 93* | 84* | . | 92* | .
COc1ccc(-n2cc(-c3ccc(OC)c(OC)c3)[nH]c2=S)cc1 | -1 | 1 | -4 | 1 | -54 | 1 | . | .
CCOc1cccc(/C=N/NC(=O)c2ccc3c(c2)OCCO3)c1O | . | 11 | . | . | 65* | . | 93* | -1
CC(C)(C)c1ccc(-c2noc(CCC(=O)NCC3CCCO3)n2)cc1 (centres undefined) | . | -1 | -5 | 5 | 74* | 2 | 67* | 7
CC(=O)CSc1ccc(-c2nc3cc(C)c(C)cc3[nH]2)cn1 | 0 | 2 | -1 | 0 | 64* | 3 | 73* | 14
O=C(NC1=NCCS1)C1COc2ccccc2O1 (centres undefined) | . | 0 | 3 | 4 | 69* | 4 | 71* | -8
CCC(=O)Nc1c(-c2ccc3ccccc3c2)nc2ccccn12 | . | 2 | . | . | -39 | . | . | .
Cc1nc(N/N=C/c2ccccn2)sc1C | -2 | 3 | 19 | 14 | 79* | 9 | 78* | 7
CCCS(=O)(=O)c1cnc(C2COc3ccccc3O2)nc1N (centres undefined) | . | 12 | . | . | 98* | . | 78* | 5
CC[n+]1c(/C=C/c2ccc(OC)c(OC)c2)ccc2ccccc21 | . | 0 | . | . | -53 | . | . | .
CC1(C)NC(=O)N(CCCCOc2ccc(Cl)cc2)C1=O | -1 | 4 | -5 | 2 | -22 | 2 | . | .
